# In ChEMBL document CHEMBL1132588, “Synthesis, CoMFA analysis, and receptor docking of 3,5-diacyl-2, 4-dialkylpyridine derivatives as selective A3 adenosine receptor antagonists” (J Med Chem, 1999):
# Legend:
# [1] = molecular target: T1, Adenosine receptor A3 (Homo sapiens) (UniProt P0DMS8); assay: (§1) Displacement of specific [125 I]AB-MECA binding at human Adenosine A3 receptor expressed in HEK cells; type: cell-based; conditions: HEK293
# T1 sequence (whole entry): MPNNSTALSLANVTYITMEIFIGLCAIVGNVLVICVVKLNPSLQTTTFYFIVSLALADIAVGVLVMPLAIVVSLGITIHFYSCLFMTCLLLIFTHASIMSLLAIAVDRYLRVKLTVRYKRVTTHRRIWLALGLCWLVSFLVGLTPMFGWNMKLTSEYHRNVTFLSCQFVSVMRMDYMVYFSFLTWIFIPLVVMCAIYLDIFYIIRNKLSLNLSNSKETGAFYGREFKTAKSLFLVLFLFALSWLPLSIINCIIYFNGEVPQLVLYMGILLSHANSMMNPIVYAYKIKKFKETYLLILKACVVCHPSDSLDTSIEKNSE
# Adenosine receptor A2a = Adenosine receptor A2a (Rattus norvegicus, UniProt P30543); assay: Inhibition of [3H]-CGS- 21680 binding to Adenosine A2A receptor in rat striatal membranes.; type: cell membranes, Membrane
# Adenosine receptor A3 [2] = molecular target: T2, Adenosine receptor A3 (Rattus norvegicus, UniProt P28647); assay: Displacement of specific [125I]AB-MECA binding at rat Adenosine A3 receptor stably expressed in CHO cells; type: cell-based
# T2 sequence (P28647 whole entry): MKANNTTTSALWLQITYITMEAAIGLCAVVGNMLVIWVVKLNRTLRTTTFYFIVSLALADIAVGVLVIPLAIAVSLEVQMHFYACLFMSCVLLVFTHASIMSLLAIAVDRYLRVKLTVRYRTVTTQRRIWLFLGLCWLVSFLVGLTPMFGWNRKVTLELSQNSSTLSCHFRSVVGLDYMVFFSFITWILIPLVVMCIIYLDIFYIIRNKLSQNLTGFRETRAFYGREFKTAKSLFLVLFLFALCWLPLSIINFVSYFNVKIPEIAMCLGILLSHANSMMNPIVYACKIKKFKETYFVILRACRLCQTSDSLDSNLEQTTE
# Adenosine receptor A1 = molecular target: T3, Adenosine receptor A1 (Rattus norvegicus, UniProt P25099); assay: (§2) Displacement of specific [3H]-CGS- 21680R-PIA binding to Adenosine A1 receptor in rat brain membranes.; type: cell membranes; conditions: in the assay text read “[3H]R-PIA” for “[3H]-CGS- 21680R-PIA”
# T3 sequence (P25099 whole entry): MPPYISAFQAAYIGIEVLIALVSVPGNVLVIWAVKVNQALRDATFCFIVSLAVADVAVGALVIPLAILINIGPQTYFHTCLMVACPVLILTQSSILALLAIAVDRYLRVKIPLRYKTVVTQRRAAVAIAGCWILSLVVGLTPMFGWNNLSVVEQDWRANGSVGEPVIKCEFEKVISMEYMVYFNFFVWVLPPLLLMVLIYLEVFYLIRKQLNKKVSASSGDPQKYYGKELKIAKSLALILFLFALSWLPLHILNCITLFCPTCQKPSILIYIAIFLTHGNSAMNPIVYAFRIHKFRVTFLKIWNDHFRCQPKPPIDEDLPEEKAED
# In short: (§3)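 A1 binding used [3H]R-PIA on rat cerebral cortex membranes. Adenosine deaminase (3 units/mL) was included in membrane preparation, in a 30 min preincubation at 30 °C, and throughout radioligand incubation. Competitors were DMSO stocks diluted in buffer, with DMSO never above 2%.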
# Adenosine receptor A3 [3] = molecular target: T4, Adenosine receptor A3 (Homo sapiens, UniProt P0DMS8); assay: as §1; type: cell-based, HEK293
# T4 sequence (P0DMS8 whole entry): T1 sequence (whole entry)
# In short: (§4)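 Membranes from HEK-293 cells stably expressing human A3 receptor (clone HS-21a), or from CHO cells stably expressing rat A3 receptor (rat: n = 3-5), in 50 mM Tris, 10 mM Mg2+, 1 mM EDTA, pH 8.0. Membranes at 0.3 mg protein/mL with [125I]AB-MECA at 0.3 nM final. Nonspecific binding defined with R-PIA. Competitors were dissolved in DMSO (≤2% final) and tested at ≥5 concentrations spanning 3 log units. Bound ligand was separated by GF/B filtration with three buffer rinses; Ki was derived.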
# Rattus norvegicus [4] = species on record: Rattus norvegicus; assay: Ratio of binding affinities for rat A1 receptor against human A3 receptor, [Ki(rA1) / Ki (hA3)].
# In short: (§5)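 Ratio of Ki values from binding assays. For A3, [125I]AB-MECA (final 0.3 nM) bound membranes of HEK-293 cells expressing human A3 (clone HS-21a) or CHO cells expressing rat A3, in Tris/Mg2+/EDTA buffer at pH 8.0. For rat A1, [3H]R-PIA bound cerebral cortex membranes, with adenosine deaminase (3 units/mL) present, including a 30 min preincubation at 30 °C.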
# [5] = molecular target: T1, Adenosine receptor A3 (Homo sapiens); assay: as §1; type: cell-based; conditions: HEK293; concentration not given here; in short: as §4
# Rattus norvegicus [6] = species on record: Rattus norvegicus; assay: Ratio of the binding affinities against rat A3 receptor / human A3 receptor, Ki(rA1) / Ki (hA3).; in short: as §5
# Rattus norvegicus [7] = species on record: Rattus norvegicus; assay: Ratio of the binding affinities against rat A3 receptor / rat A3 receptor, Ki(rA1) / Ki (rA3).; in short: as §5
# [8] = molecular target: T5, Adenosine receptor A1 (Rattus norvegicus) (UniProt P25099); assay: as §2; type: cell membranes; conditions: concentration not given here; in short: as §3
# T5 sequence (whole entry): T3 sequence (P25099 whole entry)
# [9] = molecular target: Adenosine receptor A2a (Rattus norvegicus) (UniProt P30543); assay: Displacement of specific [3H]-CGS- 21680 binding to Adenosine A2A receptor in rat striatal membranes; type: cell membranes; parameters: concentration or dose not given beside the values; conditions: Membrane, concentration not given here
# In short: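 Rat striatal membranes labelled with [3H]CGS 21680 for A2A binding. Adenosine deaminase (3 units/mL) was present during membrane preparation, during a 30 min preincubation at 30 °C, and during radioligand incubation. Competitors were dissolved in DMSO and diluted in buffer (DMSO ≤2%).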
# Sequence of Adenosine receptor A2a (Rattus norvegicus) (P30543 whole entry): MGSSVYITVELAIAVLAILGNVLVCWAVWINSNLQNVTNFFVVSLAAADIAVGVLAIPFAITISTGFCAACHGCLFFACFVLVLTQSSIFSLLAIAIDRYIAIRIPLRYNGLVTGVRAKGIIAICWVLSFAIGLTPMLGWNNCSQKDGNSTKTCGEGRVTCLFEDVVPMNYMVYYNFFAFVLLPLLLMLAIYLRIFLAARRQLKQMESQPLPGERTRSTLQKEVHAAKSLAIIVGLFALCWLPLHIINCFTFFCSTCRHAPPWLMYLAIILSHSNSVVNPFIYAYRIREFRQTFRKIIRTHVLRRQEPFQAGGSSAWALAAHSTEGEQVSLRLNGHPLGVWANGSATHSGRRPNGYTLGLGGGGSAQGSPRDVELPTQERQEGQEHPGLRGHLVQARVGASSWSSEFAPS
# Sequence of Adenosine receptor A2a (P30543 whole entry): as above
Compound,pKi [1],Ki (Adenosine receptor A2a) [µM],Ki (Adenosine receptor A1) [µM],Ki (Adenosine receptor A3 [3]) [µM],Ratio (Rattus norvegicus [4]),further results
CCOC(=O)c1c(-c2ccccc2)nc(C2CCC2)c(C(=O)SCC)c1CC,6.84,–,–,–,–,–
CCCOC(=O)c1c(-c2ccccc2)nc(CC)c2c1CCSC2=O,7.6,67.1,16.5,0.248,–,Ki (Adenosine receptor A3 [2]): 2.58 µM
CCCOC(=O)c1c(-c2ccccc2)nc(CC)c(C(=O)SCCO)c1CCC,7.29,5.59,10.8,0.0511,210,–
CCCOC(=O)c1c(-c2ccccc2)nc(CCO)c(C(=O)SCC)c1CCC,–,29.1,5.94,–,–,inhibition [5]: 16%
CCOC(=O)c1c(CC)nc(-c2ccccc2)c(C(=O)OCC)c1C,6.92,–,–,–,–,–
CCSC(=O)c1c(CC)nc(-c2ccccc2)c(C(=O)OCCF)c1CC,8.37,7.33,11.5,–,2700,Ki (Adenosine receptor A3 [2]): 0.6 µM; Ratio (Rattus norvegicus [6]): 140; Ratio (Rattus norvegicus [7]): 19
CCCOC(=O)c1c(-c2ccccc2)nc(CC)c(C(=O)SCC)c1CCO,6.58,0.0103,9.04,0.262,35,–
CCSC(=O)c1c(CC)nc(-c2ccccc2)c(C(=O)OCCO)c1CC,6.73,–,–,–,–,–
CCCc1c(C(=O)SCC)c(C)nc(-c2ccccc2)c1C(=O)OCC,6.71,–,–,–,–,–
CCCOC(=O)c1c(CCC)c(C(=O)SCC)c(CC)[n+](C)c1-c1ccccc1,5.59,–,–,–,> 50,Ki (Adenosine receptor A3 [2]): 4.26 µM; inhibition [8]: < 10%; inhibition [9]: < 10%; Ratio (Rattus norvegicus [6]): 2.1; Ratio (Rattus norvegicus [7]): > 23
CCCOC(=O)c1c(-c2ccccc2)nc(CC)c(C(=O)SCCF)c1CCC,7.26,24.8,8.22,0.0551,150,–
CCOC(=O)c1c(-c2ccccc2)nc(CC)c(C(=O)SCC)c1CC,7.67,–,0.041,–,> 3000,Ratio (Rattus norvegicus [6]): 21; Ratio (Rattus norvegicus [7]): > 100
CCOC(=O)c1c(C)nc(-c2ccccc2)c(C(=O)OCC)c1C,5.35,–,–,–,–,–
CCCc1c2c(nc(-c3ccccc3)c1C(=O)OCC)CCSC2=O,–,43.6,25.1,–,–,–
CCOC(=O)c1c(C)nc(C2CCC2)c(C(=O)OCc2ccccc2)c1C#Cc1ccccc1,5.62,–,–,–,–,–
CCCOC(=O)c1c(-c2ccccc2)nc(CC)c(C(=O)SCC2COC(C)(C)O2)c1CCC (stereo unspecified),–,–,–,2.64,2.2,inhibition [9]: < 10%
CCCc1c(C(=O)SCC)c(CC)nc(-c2ccccc2)c1C(=O)OCCCF,8.01,9.67,6.05,0.00967,630,Ki (Adenosine receptor A3 [2]): 0.512 µM; Ratio (Rattus norvegicus [6]): 53; Ratio (Rattus norvegicus [7]): 12
CCCOC(=O)c1c(-c2ccccc2)nc(CC)c(C(=O)SCC)c1CCCO,6.77,–,–,–,–,–
CCCOC(=O)c1c(-c2ccccc2)nc(CC)c(C(=O)SCC)c1CCSC(C)=O,6.91,–,9.8,0.124,79,inhibition [9]: 28%
CCCOC(=O)c1c(-c2ccccc2)nc(CC)c(C(=O)SCC)c1CCC,7.72,2.05,15.6,0.0189,–,Ratio (Rattus norvegicus [6]): 6; Ratio (Rattus norvegicus [7]): 140
CCOC(=O)c1c(C)nc(-c2ccccc2)c(C(=O)OCC)c1CC,6.75,–,–,–,–,–
CCCOC(=O)c1c(C)nc(-c2ccccc2)c(C(=O)OCC)c1C,6.67,–,–,–,–,–
CCCc1c(C(=O)SCC)c(CC)nc(-c2ccccc2)c1C(=O)OCC(F)(F)C(F)(F)F,6.35,14,5.68,0.446,13,–
CCCCc1nc(-c2ccccc2)c(C(=O)OCC)c(CC)c1C(=O)SCC,7.46,–,–,–,–,–
